Source: ChEMBL document CHEMBL4699593, “Identification of 2,4-Disubstituted Imidazopyridines as Hemozoin Formation Inhibitors with Fast-Killing Kinetics and In Vivo Efficacy in the Plasmodium falciparum NSG Mouse Model” (J Med Chem, 2020)
Activity calls are given as the source filed them. No cut-off for these calls is given here.

Legend:
[1] = Tmax in Plasmodium falciparum 3D70087/N9 infected NSG mouse po by LC-MS/MS analysis; conditions: in vivo
[2] = Dose normalized Cmax in Plasmodium falciparum 3D70087/N9 infected NSG mouse at 1.5 mg/kg, po by LC-MS/MS analysis; assay type: ADME, organism-based; conditions: in vivo
Summary of the method: (§1)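 Oral (PO) dosing of NSG (NODscidIL2Rγnull) mice infected with P. falciparum. Cmax and AUC0–24 are taken from the infected-mouse PK analysis and are also expressed divided by dose.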

[3] = AUC (0 to 24 hrs) in Plasmodium falciparum 3D70087/N9 infected NSG mouse at 5 mg/kg, po by LC-MS/MS analysis; assay type: ADME, organism-based; set-up: time < 24 hr, route oral, dose 5 mg/kg; conditions: in vivo
Summary of the method: as §1

Plasmodium falciparum [4] = test: Antimalarial activity against asexual blood stage Plasmodium falciparum assessed as reduction in parasitemia by measuring log parasite reduction ratio at 10 times IC50; assay type: functional
[5] = Cmax in Plasmodium falciparum 3D70087/N9 infected NSG mouse at 200 mg/kg, po by LC-MS/MS analysis; assay type: ADME, organism-based; set-up: route oral, dose 200 mg/kg; conditions: in vivo
Summary of the method: as §1

hERG = test: Selectivity index, ratio of IC50 for inhibition of human ERG by patch clamp method to IC50 for antiplasmodial activity against multidrug-sensitive asexual blood stage Plasmodium falciparum NF54; assay type: toxicity; conditions: read-out: Ratio IC50
[6] = Clearance in Balb/C mouse blood at 2 mg/kg, iv by LC-MS/MS analysis; assay type: ADME, organism-based; conditions: whole blood
Summary of the method: (§2)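 Healthy Balb/c mice dosed i.v. or orally. Parameters come from non-compartmental analysis of compound concentration over time. […] Clearance is blood clearance (CL_b).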

Plasmodium falciparum [7] = test: Antiplasmodial activity against early stage (I to III) Plasmodium falciparum NF54 gametocytes at 5 uM incubated for 48 hrs under hypoxia condition by luciferase reporter gene assay relative to control; assay type: functional
[8] = AUC (0 to t) in Balb/C mouse at 20 mg/kg, po by LC-MS/MS analysis; assay type: ADME, organism-based; set-up: dose 20 mg/kg; conditions: in vivo
Summary of the method: as §2

[9] = Cmax in Plasmodium falciparum 3D70087/N9 infected NSG mouse at 50 mg/kg, po by LC-MS/MS analysis; assay type: ADME, organism-based; set-up: route oral, dose 50 mg/kg; conditions: in vivo
Summary of the method: as §1

[10] = AUC (0 to 24 hrs) in Plasmodium falciparum 3D70087/N9 infected NSG mouse at 1.5 mg/kg, po by LC-MS/MS analysis; assay type: ADME, organism-based; set-up: time < 24 hr, route oral, dose 1.5 mg/kg; conditions: in vivo
Summary of the method: as §1

[11] = Dose normalized AUC (0 to 24 hrs) in Plasmodium falciparum 3D70087/N9 infected NSG mouse at 15 mg/kg, po by LC-MS/MS analysis; assay type: ADME, organism-based; conditions: in vivo
Summary of the method: as §1

Plasmodium falciparum [12] = test: Antiplasmodial activity against early ring-stage synchronized Plasmodium falciparum assessed as decrease in hemozoin formation after 32 hrs by Giemsa-staining based haemocytometric counting method; assay type: functional, organism-based
[13] = Dose normalized Cmax in Plasmodium falciparum 3D70087/N9 infected NSG mouse at 200 mg/kg, po by LC-MS/MS analysis; assay type: ADME, organism-based; conditions: in vivo
Summary of the method: as §1

Plasmodium berghei = test: Antiplasmodial activity against luciferase-expressing Plasmodium berghei sporozoites liver stage infected in human HepG2 cells expressing GFP-CD81 fusion protein incubated for 48 hrs by luciferase reporter gene based bioluminescence assay; assay type: functional, organism-based; conditions: HepG2, 48 h
Summary of the method: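 Liver-stage activity was measured in vitro with rodent P. berghei sporozoites. Values are the mean of 3 technical replicates from the luciferase assay; individual values varied less than 2×.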

[14] = Tmax in Plasmodium falciparum 3D70087/N9 infected NSG mouse at 1.5 mg/kg, po by LC-MS/MS analysis; assay type: ADME, organism-based; conditions: in vivo
Summary of the method: (§3)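 P. falciparum-infected NSG mice received escalating single oral doses of 1.5, 5, 15, 50 and 100 mg/kg.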

[15] = Dose normalized Cmax in Plasmodium falciparum 3D70087/N9 infected NSG mouse at 50 mg/kg, po by LC-MS/MS analysis; assay type: ADME, organism-based; conditions: in vivo
Summary of the method: as §3

[16] = AUC (0 to 24 hrs) in Plasmodium falciparum 3D70087/N9 infected NSG mouse at 15 mg/kg, po by LC-MS/MS analysis; assay type: ADME, organism-based; set-up: time < 24 hr, route oral, dose 15 mg/kg; conditions: in vivo
Summary of the method: as §1

[17] = Dose normalized Cmax in Balb/c mouse at 20 mg/kg, po by LC-MS/MS analysis; assay type: ADME, organism-based; conditions: in vivo
Summary of the method: as §2

[18] = Dose normalized Cmax in Plasmodium falciparum 3D70087/N9 infected NSG mouse at 100 mg/kg, po by LC-MS/MS analysis; assay type: ADME, organism-based; conditions: in vivo
Summary of the method: as §1

[19] = Cmax in Plasmodium falciparum 3D70087/N9 infected NSG mouse at 5 mg/kg, po by LC-MS/MS analysis; assay type: ADME, organism-based; set-up: route oral, dose 5 mg/kg; conditions: in vivo
Summary of the method: as §1

[20] = AUC (0 to 24 hrs) in Plasmodium falciparum 3D70087/N9 infected NSG mouse at 200 mg/kg, po by LC-MS/MS analysis; assay type: ADME, organism-based; set-up: time < 24 hr, route oral, dose 200 mg/kg; conditions: in vivo
Summary of the method: as §1

[21] = AUC in Plasmodium falciparum infected NSG mouse at 62 mg/kg, po by LC-MS/MS analysis; assay type: ADME, organism-based; set-up: dose 62 mg/kg; conditions: in vivo
[22] = Drug recovery in mouse urine by LC-MS/MS analysis; assay type: ADME, tissue-based; conditions: in vivo
[23] = Dose normalized AUC (0 to 24 hrs) in Plasmodium falciparum 3D70087/N9 infected NSG mouse at 100 mg/kg, po by LC-MS/MS analysis; assay type: ADME, organism-based; conditions: in vivo
Summary of the method: as §1

Plasmodium falciparum [24] = test: Antimalarial activity against asexual blood stage Plasmodium falciparum assessed as reduction in parasitemia by measuring lag time at 10 times IC50; assay type: functional
Plasmodium falciparum [25] = test: Antiplasmodial activity against multidrug-resistant asexual blood stage Plasmodium falciparum K1 strain assessed as reduction in parasite growth after 72 hrs by NBT reagent based LDH assay; assay type: functional, organism-based; conditions: K1, 72 h
Summary of the method: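 Asexual blood-stage K1 (multidrug-resistant) parasites were read out by the parasite lactate dehydrogenase (pLDH) assay. […] Most individual values varied less than 2× (maximum 3×).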

[26] = Dose normalized AUC (0 to 24 hrs) in Plasmodium falciparum 3D70087/N9 infected NSG mouse at 200 mg/kg, po by LC-MS/MS analysis; assay type: ADME, organism-based; conditions: in vivo
Summary of the method: as §1

[27] = Drug metabolism in mouse blood assessed as oxidation and glucuronidation by LC-MS/MS analysis; assay type: ADME, tissue-based
[28] = Drug metabolism in mouse blood assessed as N-demethylation by LC-MS/MS analysis; assay type: ADME, tissue-based
[29] = Terminal half life in Balb/C mouse at 20 mg/kg, po by LC-MS/MS analysis; assay type: ADME, organism-based; conditions: in vivo, read-out: beta t1/2 (converted)
Summary of the method: (§4)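 Healthy Balb/c mice were given the compound i.v. or orally. Parameters come from non-compartmental analysis: AUC from 0 h to t_last, blood clearance, volume at steady state, terminal half-life, Tmax. Oral bioavailability F is derived from the i.v. and p.o. data.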

[30] = Terminal half life in Balb/C mouse at 2 mg/kg, iv by LC-MS/MS analysis; assay type: ADME, organism-based; conditions: in vivo, read-out: beta t1/2 (converted)
Summary of the method: as §4

[31] = Cmax in Balb/C mouse at 20 mg/kg, po by LC-MS/MS analysis; assay type: ADME, organism-based; set-up: route oral, dose 20 mg/kg; conditions: in vivo
Summary of the method: as §2

[32] = Cmax in Plasmodium falciparum 3D70087/N9 infected NSG mouse at 100 mg/kg, po by LC-MS/MS analysis; assay type: ADME, organism-based; set-up: route oral, dose 100 mg/kg; conditions: in vivo
Summary of the method: as §1

In the case of `CN1CCN(CC2CCN(c3nccc4[nH]c(-c5cc(F)cc(F)c5)nc34)CC2)CC1`, the Tmax [1] is reported as 4 h, the Cmax/dose [2] is reported as 0.03 µM·kg/mg and the AUC [3] is reported as 170 µM·min. For the same molecule, the Ratio (Plasmodium falciparum [4]) was 4.9, the Cmax [5] was 2840 nM and the selectivity ratio (hERG) was over 1300. The clearance [6] was 20.2 mL/min/kg, the inhibition at 5 µM (Plasmodium falciparum [7]) was under 50% and the AUCt [8] was 20 µM·h. The Cmax [9] was 2840 nM, the AUC [10] was 46 µM·min and the AUC/dose [11] was 65 µM·kg·min/mg. For the same molecule, the Activity (Plasmodium falciparum [12]) was “Active”, the Cmax/dose [13] was 0.06 µM·kg/mg and the IC50 (Plasmodium berghei) was 14 µM. For the same molecule, the Tmax [14] was 1.5 h, the Cmax/dose [15] was 0.06 µM·kg/mg and the AUC [16] was 969 µM·min. It also gave a Cmax/dose [17] of 0.08 µM·kg/mg, a Cmax/dose [18] of 0.07 µM·kg/mg and a Cmax [19] of 130 nM. The AUC(0-t) at 24 h [20] was 51.7 µM·h, the AUC [21] was 58.3 µM·h and the Drug recovery [22] was “Active”. It also gave an AUC/dose [23] of 51 µM·kg·min/mg, a Time (Plasmodium falciparum [24]) of 0 h and an IC50 (Plasmodium falciparum [25]) of 0.041 µM. The AUC/dose [26] was 62 µM·kg·min/mg, the Drug metabolism [27] was “Metabolite_Detected” and the Drug metabolism [28] was “Metabolite_Detected”. The half-life [29] was 32.7 h, the half-life [30] was 23.1 h and the Cmax [31] was 1500 nM. The Cmax [32] was 6680 nM.
